Consider one molecule from ChEMBL document CHEMBL4043193, “Cytotoxic effect of sanguiin H-6 on MCF-7 and MDA-MB-231 human breast carcinoma cells” (2017).

Assay [1] has as its system MCF7. The experiment in a line: Cytotoxicity against human MCF7 ER-positive cells assessed as decrease in cell viability at 5 to 100 uM after 24 hrs by EZ-Cytox assay. Type of assay: functional, cell-based.
Assay [2] deals with MDA-MB-231. Put plainly: Cytotoxicity against human MDA-MB-231 ER-negative cells assessed as decrease in cell viability at 5 to 100 uM after 24 hrs by EZ-Cytox assay. Type of assay: functional, cell-based.
For assay [3], the system named is MCF7. The experiment in a line: Cytotoxicity against human MCF7 ER-positive cells assessed as decrease in cell viability after 24 hrs by EZ-Cytox assay. The format is functional, cell-based.
For assay [4], the system named is MDA-MB-231. The experiment in a line: Cytotoxicity against human MDA-MB-231 ER-negative cells assessed as decrease in cell viability after 24 hrs by EZ-Cytox assay. Type of assay: functional, cell-based.
The subject of assay [5] is MCF7. The experiment in a line: Cytotoxicity against human MCF7 ER-positive cells assessed as cell viability at 100 uM after 24 hrs by EZ-Cytox assay relative to control. The settings on record: MCF7, 24 h, read-out: Activity. The format is functional.
The subject of assay [6] is MDA-MB-231. The experiment in a line: Cytotoxicity against human MDA-MB-231 ER-negative cells assessed as cell viability at 100 uM after 24 hrs by EZ-Cytox assay relative to control. The format is functional. The settings on record: MDA-MB-231, 24 h, read-out: Activity.
Assay [7] has as its system MCF7. Put plainly: Induction of apoptosis in human MCF7 ER-positive cells at 100 uM after 24 hrs by Annexin-V/propidium iodide staining-based cytometry relative to control. Type of assay: functional. The method in brief:
(§1)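 Cells exposed 24 h (MCF-7 at 50 or 100; MDA-MB-231 at 25 or 50), then stained with Alexa Fluor 488 annexin V conjugate for externalized phosphatidylserine and examined by fluorescence imaging. The read-out is the percentage of annexin-V-positive cells in a total cell count.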

The subject of assay [8] is MDA-MB-231. The experiment in a line: Induction of apoptosis in human MDA-MB-231 ER-negative cells at 50 uM after 24 hrs by Annexin-V/propidium iodide staining-based cytometry relative to control. Type of assay: functional. In short, it runs like this:
as §1

For assay [9], the system named is MCF7. The experiment in a line: Induction of apoptosis in human MCF7 ER-positive cells assessed as increase in cleaved caspase-8 levels at 50 to 100 uM after 24 hrs by Western blot analysis. The format is functional, cell-based. The method in brief: (§2)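 Western blot of whole cells after 24 h exposure (MCF-7 at 50 or 100; MDA-MB-231 at 25 or 50). Probed for cleavage of caspase-8, -9, -3 and PARP, and for Bax and Bcl-2 expression. The Bax:Bcl-2 ratio is derived from the same blots.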
For orientation: Immunoblotting shows a protein as a band on a membrane.

Assay [10] relates to MDA-MB-231. The experiment in a line: Induction of apoptosis in human MDA-MB-231 ER-negative cells assessed as increase in cleaved caspase-8 levels at 25 to 50 uM after 24 hrs by Western blot analysis. Type of assay: functional, cell-based. In short, it runs like this: as §2
Assay [11] has as its system MDA-MB-231. The experiment in a line: Induction of apoptosis in human MDA-MB-231 ER-negative cells assessed as increase in cleaved caspase-9 levels at 25 to 50 uM after 24 hrs by Western blot analysis. Type of assay: functional, cell-based. In short, it runs like this:
as §2

Assay [12] concerns MCF7. The experiment in a line: Induction of apoptosis in human MCF7 ER-positive cells assessed as increase in cleaved caspase-3 levels at 50 to 100 uM after 24 hrs by Western blot analysis. Type of assay: functional, cell-based. The method in brief: as §2
Assay [13] relates to MDA-MB-231. Put plainly: Induction of apoptosis in human MDA-MB-231 ER-negative cells assessed as increase in cleaved caspase-3 levels at 25 to 50 uM after 24 hrs by Western blot analysis. The format is functional, cell-based. In short, it runs like this: as §2
The subject of assay [14] is MCF7. The experiment in a line: Induction of apoptosis in human MCF7 ER-positive cells assessed as increase in PARP levels at 50 to 100 uM after 24 hrs by Western blot analysis. Type of assay: functional, cell-based. In short, it runs like this:
as §2

In assay [15] the test system is MDA-MB-231. The experiment in a line: Induction of apoptosis in human MDA-MB-231 ER-negative cells assessed as increase in PARP levels at 25 to 50 uM after 24 hrs by Western blot analysis. Type of assay: functional, cell-based. In short, it runs like this:
as §2

In assay [16] the test system is MCF7. Put plainly: Induction of apoptosis in human MCF7 ER-positive cells assessed as increase in Bax expression levels at 50 to 100 uM after 24 hrs by Western blot analysis. The format is functional, cell-based. The method in brief: as §2
Assay [17] concerns MDA-MB-231. The experiment in a line: Induction of apoptosis in human MDA-MB-231 ER-negative cells assessed as decrease in Bcl-2 expression levels at 25 to 50 uM after 24 hrs by Western blot analysis. Type of assay: functional, cell-based. The method in brief: as §2
For assay [18], the system named is MCF7. Put plainly: Induction of apoptosis in human MCF7 ER-positive cells assessed as increase in Bax to Bcl-2 ratio at 50 to 100 uM after 24 hrs by Western blot analysis.
For assay [19], the system named is MDA-MB-231. Put plainly: Induction of apoptosis in human MDA-MB-231 ER-negative cells assessed as increase in Bax to Bcl-2 ratio at 25 to 50 uM after 24 hrs by Western blot analysis.

The source made the active and inactive calls. No cut-off for these calls is given here.

In the case of `O=C(O[C@@H]1O[C@@H]2COC(=O)c3cc(O)c(O)c(O)c3-c3c(cc(O)c(O)c3O)C(=O)O[C@H]2[C@@H]2OC(=O)c3cc(O)c(O)c(O)c3-c3c(cc(O)c(O)c3O)C(=O)O[C@@H]12)c1cc(O)c(O)c(Oc2c(O)c(O)c(O)c3c2C(=O)O[C@H]2[C@@H]4OC(=O)c5cc(O)c(O)c(O)c5-c5c(cc(O)c(O)c5O)C(=O)O[C@H]4[C@@H](OC(=O)c4cc(O)c(O)c(O)c4)O[C@@H]2COC(=O)c2cc(O)c(O)c(O)c2-3)c1`, the result with MCF7 [1], in the assay with MDA-MB-231 [2], in the assay with MCF7 [9], in the assay with MDA-MB-231 [10], in the assay on MDA-MB-231 [11] and in the assay with MCF7 [12] was Active. The result in the assay on MDA-MB-231 [13], with MCF7 [14], with MDA-MB-231 [15], in the assay on MCF7 [16] and in the assay on MDA-MB-231 [17] was Active. In addition, the Activity result is “Dose-dependent effect” in the assay with MCF7 [3], “Dose-dependent effect” in the assay with MDA-MB-231 [4], 33.7% in the assay on MCF7 [7] and 40.7% in the assay with MDA-MB-231 [8]. The results for the viability at 100 µM with MCF7 [5] and in the assay on MDA-MB-231 [6] were 69% and 63%, respectively. Moreover, the Bax/Bcl-2 ratio entry in the assay on MCF7 [18] and in the assay with MDA-MB-231 [19] was “Active” each time.
